# Experimental data published in ChEMBL document CHEMBL1139838 (J Med Chem, 2007).
# Activity calls are given as the source filed them. The rule behind the calls is not given here. Where a SMILES comes first, the peptide text is derived from it. [ ]: non-standard residue; d: D form. Tic = O=C(O)[C@@H]1Cc2ccccc2CN1; Cha = N[C@@H](CC1CCCCC1)C(=O)O
# How the values were obtained:
# [1] = target: Mu-type opioid receptor (Cavia porcellus) (UniProt P97266); settings: Ileum
# [2] = target: Delta-type opioid receptor (Mus musculus) (UniProt P32300); settings: Vas deferens
# [3] = target: Mu-type opioid receptor (Rattus norvegicus, UniProt P33535); assay: Displacement of [3H]DAMGO from mu opioid receptor in Wistar rat brain membrane; type: cell membranes
# Outline: (§1)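 Wistar rat brain membranes in 50 mM Tris·HCl pH 7.4 with 200-300 µg protein. Tritiated ligand at 0.5-1 nM, with fresh unlabeled peptide at 10^-12 to 10^-5 M, for 45 min at 35 °C. Stopped by rapid GF/C filtration and ice-cold buffer washes, then scintillation counting. Nonspecific binding defined with 10 µM naloxone. Duplicates, repeated two or three times, mean ± SEM.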
# [4] = target: Delta-type opioid receptor (Rattus norvegicus, UniProt P33533); assay: Displacement of [3H]Ile5,6-deltorphin from delta opioid receptor in Wistar rat brain membrane; type: cell membranes
# Outline: as §1
# [5] = target: Delta-type opioid receptor (Homo sapiens) (UniProt P41143); assay: Activity at human delta opioid receptor expressed in CHO cells by [35S]GTP-gamma-S binding assay; type: functional, cell-based
# [6] = target: Mu-type opioid receptor (Cavia porcellus) (UniProt P97266); settings: Ileum; remark: listed apart in the source
# Mu-type opioid receptor (Cavia porcellus), sequence (P97266 whole entry): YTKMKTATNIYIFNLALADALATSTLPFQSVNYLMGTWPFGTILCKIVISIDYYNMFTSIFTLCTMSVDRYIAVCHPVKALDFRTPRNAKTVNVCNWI
# Mu-type opioid receptor, sequence (P33535 whole entry): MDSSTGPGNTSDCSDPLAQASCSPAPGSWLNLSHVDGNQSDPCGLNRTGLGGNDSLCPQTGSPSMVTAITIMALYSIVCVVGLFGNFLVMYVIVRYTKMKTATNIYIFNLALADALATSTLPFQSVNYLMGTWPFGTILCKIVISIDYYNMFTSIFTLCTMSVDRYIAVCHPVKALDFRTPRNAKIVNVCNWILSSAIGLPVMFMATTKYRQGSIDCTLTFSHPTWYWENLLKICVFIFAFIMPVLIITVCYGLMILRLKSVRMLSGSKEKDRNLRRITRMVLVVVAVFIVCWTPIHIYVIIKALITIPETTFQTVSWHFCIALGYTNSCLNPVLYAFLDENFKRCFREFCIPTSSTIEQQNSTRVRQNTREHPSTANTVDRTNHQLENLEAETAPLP
# Delta-type opioid receptor, sequence (P33533 whole entry): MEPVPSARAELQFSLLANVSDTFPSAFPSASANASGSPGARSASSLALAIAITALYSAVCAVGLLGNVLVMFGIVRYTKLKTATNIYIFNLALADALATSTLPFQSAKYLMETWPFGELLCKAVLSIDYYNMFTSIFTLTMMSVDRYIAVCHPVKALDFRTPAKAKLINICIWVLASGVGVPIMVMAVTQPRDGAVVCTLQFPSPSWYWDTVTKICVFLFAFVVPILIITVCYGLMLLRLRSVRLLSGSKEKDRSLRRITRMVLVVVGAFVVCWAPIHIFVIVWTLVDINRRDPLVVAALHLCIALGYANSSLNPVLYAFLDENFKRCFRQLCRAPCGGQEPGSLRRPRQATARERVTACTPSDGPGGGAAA
# Delta-type opioid receptor (Mus musculus), sequence (P32300 whole entry): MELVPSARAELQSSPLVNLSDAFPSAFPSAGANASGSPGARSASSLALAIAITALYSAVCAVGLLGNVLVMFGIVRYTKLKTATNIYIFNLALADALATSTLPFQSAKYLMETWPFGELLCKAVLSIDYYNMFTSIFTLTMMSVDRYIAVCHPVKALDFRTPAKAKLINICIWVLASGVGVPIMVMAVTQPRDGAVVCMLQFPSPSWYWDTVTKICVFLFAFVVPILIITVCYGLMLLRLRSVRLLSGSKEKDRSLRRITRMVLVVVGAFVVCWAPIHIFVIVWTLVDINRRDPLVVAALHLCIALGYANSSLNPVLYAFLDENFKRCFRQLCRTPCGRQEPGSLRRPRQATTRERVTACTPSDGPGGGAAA
# Delta-type opioid receptor (Homo sapiens), sequence (P41143 whole entry): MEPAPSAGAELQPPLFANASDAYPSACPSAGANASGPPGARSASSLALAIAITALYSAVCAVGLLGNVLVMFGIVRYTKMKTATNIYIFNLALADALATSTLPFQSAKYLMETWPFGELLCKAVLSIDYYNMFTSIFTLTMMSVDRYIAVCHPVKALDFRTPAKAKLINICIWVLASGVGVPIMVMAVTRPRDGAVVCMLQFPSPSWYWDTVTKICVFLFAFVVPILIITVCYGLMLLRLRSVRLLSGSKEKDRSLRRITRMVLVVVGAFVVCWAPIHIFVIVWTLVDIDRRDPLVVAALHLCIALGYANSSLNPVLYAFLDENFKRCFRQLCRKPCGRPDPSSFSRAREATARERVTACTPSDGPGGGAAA
SMILES,Ke [2] [nM],Ki [3] [nM],Ki [4] [nM],Activity [5],Ke [6] [nM],other results
N[C@@H](Cc1ccc(O)cc1)C(=O)N1Cc2ccccc2C[C@H]1C(=O)N[C@@H](Cc1ccccc1)C(=O)N[C@@H](Cc1ccccc1)C(=O)O (H-Y[Tic]FF-OH),4.8,–,–,–,–,Ke [1]: > 10000 nM
N[C@@H](Cc1ccc(O)cc1)C(=O)N1Cc2ccccc2C[C@H]1C(=O)N[C@@H](CC1CCCCC1)C(=O)N[C@@H](Cc1ccccc1)C(=O)O (H-Y[Tic][Cha]F-OH),0.44,3600,0.61,–,–,–
Cc1cc(O)cc(C)c1C[C@H](N)C(=O)N1Cc2ccccc2CC1C(=O)N[C@H](C(=O)N[C@@H](Cc1ccccc1)C(=O)O)[C@@H](C)C1CCCCC1 (stereo partly drawn),0.24,–,–,inactive,970,–
Cc1cc(O)cc(C)c1C[C@H](N)C(=O)N1Cc2ccccc2CC1C(=O)N[C@H](C(=O)N[C@@H](Cc1ccccc1)C(N)=O)[C@@H](C)C1CCCCC1 (stereo partly drawn),0.77,–,–,inactive,340,–
Cc1cc(O)cc(C)c1C[C@@H](N)C(=O)N1Cc2ccccc2C[C@H]1C(=O)N[C@@H](Cc1ccccc1)C(=O)N[C@@H](Cc1ccccc1)C(=O)O,0.2,–,–,–,–,–
Cc1cc(O)cc(C)c1C[C@H](N)C(=O)N1Cc2ccccc2C[C@H]1C(=O)N[C@@H](C(=O)N[C@@H](Cc1ccccc1)C(N)=O)[C@H](C)C1CCCCC1,–,290,13,–,–,–
Cc1cc(O)cc(C)c1C[C@H](N)C(=O)N1Cc2ccccc2C[C@H]1C(=O)N[C@H](C(=O)N[C@@H](Cc1ccccc1)C(=O)O)[C@H](C)C1CCCCC1,–,280,2,–,–,–
NC(=O)[C@H](Cc1ccccc1)NC(=O)[C@H](Cc1ccccc1)NC(=O)[C@@H]1Cc2ccccc2CN1C(=O)[C@H](N)Cc1ccc(O)cc1,18,–,–,–,–,Ke [1]: 1700 nM
Cc1cc(O)cc(C)c1C[C@H](N)C(=O)N1Cc2ccccc2CC1C(=O)N[C@H](C(=O)N[C@@H](Cc1ccccc1)C(N)=O)[C@H](C)C1CCCCC1 (stereo partly drawn),0.68,–,–,inactive,–,IC40 [1]: 110 nM
Cc1cc(O)cc(C)c1C[C@H](N)C(=O)N1Cc2ccccc2C[C@H]1C(=O)N[C@@H](C(=O)N[C@@H](Cc1ccccc1)C(=O)O)[C@H](C)C1CCCCC1,–,580,2,–,–,–
Cc1cc(O)cc(C)c1C[C@H](N)C(=O)N1Cc2ccccc2CC1C(=O)N[C@@H](C(=O)N[C@@H](Cc1ccccc1)C(=O)O)[C@H](C)C1CCCCC1 (stereo partly drawn),0.55,–,–,inactive,290,–
Cc1cc(O)cc(C)c1C[C@H](N)C(=O)N1Cc2ccccc2C[C@H]1C(=O)N[C@@H](C(=O)N[C@@H](Cc1ccccc1)C(=O)O)[C@@H](C)C1CCCCC1,–,55,1.5,–,–,–
Cc1cc(O)cc(C)c1C[C@H](N)C(=O)N1Cc2ccccc2CC1C(=O)N[C@@H](C(=O)N[C@@H](Cc1ccccc1)C(N)=O)[C@H](C)C1CCCCC1 (stereo partly drawn),1.7,–,–,inactive,670,–
Cc1cc(O)cc(C)c1C[C@H](N)C(=O)N1Cc2ccccc2C[C@H]1C(=O)N[C@@H](C(=O)N[C@@H](Cc1ccccc1)C(N)=O)[C@@H](C)C1CCCCC1,–,200,7,–,–,–
Cc1cc(O)cc(C)c1C[C@H](N)C(=O)N1Cc2ccccc2CC1C(=O)N[C@@H](C(=O)N[C@@H](Cc1ccccc1)C(N)=O)[C@@H](C)C1CCCCC1 (stereo partly drawn),1.94,–,–,inactive,120,–
Cc1cc(O)cc(C)c1C[C@H](N)C(=O)N1Cc2ccccc2CC1C(=O)N[C@@H](C(=O)N[C@@H](Cc1ccccc1)C(=O)O)[C@@H](C)C1CCCCC1 (stereo partly drawn),0.11,–,–,inactive,19,–
Cc1cc(O)cc(C)c1C[C@H](N)C(=O)N1Cc2ccccc2CC1C(=O)N[C@H](C(=O)N[C@@H](Cc1ccccc1)C(=O)O)[C@H](C)C1CCCCC1 (stereo partly drawn),0.81,–,–,inactive,–,IC30 [1]: 150 nM
Cc1cc(O)cc(C)c1C[C@H](N)C(=O)N1Cc2ccccc2C[C@H]1C(=O)N[C@H](C(=O)N[C@@H](Cc1ccccc1)C(N)=O)[C@@H](C)C1CCCCC1,–,330,4,–,–,–
Cc1cc(O)cc(C)c1C[C@H](N)C(=O)N1Cc2ccccc2C[C@H]1C(=O)N[C@H](C(=O)N[C@@H](Cc1ccccc1)C(N)=O)[C@H](C)C1CCCCC1,–,170,4.1,–,–,–
Cc1cc(O)cc(C)c1C[C@H](N)C(=O)N1Cc2ccccc2C[C@H]1C(=O)N[C@H](C(=O)N[C@@H](Cc1ccccc1)C(=O)O)[C@@H](C)C1CCCCC1,–,1400,0.48,–,–,–
